Each structure is given as a SMILES string. pIC50: −log10 of the molar value. Like-named read-outs stand apart in the source and are kept apart here.

The test system of one test is E. cloacae (IMP-1). The test can be described thus: Synergy assay: MIC of meropenem in combination with test compound. It counts as cell-based.
For the next test, the system named is E. coli (NDM-1). The description is as above. It counts as cell-based.
For test [1], the target named is T1, IMP-1 (Serratia marcescens, UniProt P52699). The experiment in a line: Enzyme inhibition assay with nitrocefin as chromogenic substrate. It counts as biochemical. The conditions noted are these: for decrease of activity against IMP-1 relative to 8: from IC50 data of Table 2.
T1 sequence (P52699 19-246, looked up, species assumed): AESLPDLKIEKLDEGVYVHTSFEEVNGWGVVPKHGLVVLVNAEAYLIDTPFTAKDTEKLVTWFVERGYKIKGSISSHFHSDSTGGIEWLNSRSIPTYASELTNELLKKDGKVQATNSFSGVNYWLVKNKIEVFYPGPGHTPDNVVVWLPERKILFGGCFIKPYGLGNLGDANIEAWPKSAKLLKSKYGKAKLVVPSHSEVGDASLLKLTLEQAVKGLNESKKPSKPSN
In the next test the test system is E. coli (VIM-2). The experiment in a line: Synergy assay: MIC of meropenem in combination with test compound. It counts as cell-based.
In a further test the target is IMP-28 (Klebsiella oxytoca, UniProt G4WB26). The test can be described thus: Enzyme inhibition assay with nitrocefin as chromogenic substrate. It counts as biochemical. The conditions noted are these: for decrease of activity against IMP-28 relative to 8: from IC50 data of Table 2.
Chain of IMP-28 (G4WB26 20-246): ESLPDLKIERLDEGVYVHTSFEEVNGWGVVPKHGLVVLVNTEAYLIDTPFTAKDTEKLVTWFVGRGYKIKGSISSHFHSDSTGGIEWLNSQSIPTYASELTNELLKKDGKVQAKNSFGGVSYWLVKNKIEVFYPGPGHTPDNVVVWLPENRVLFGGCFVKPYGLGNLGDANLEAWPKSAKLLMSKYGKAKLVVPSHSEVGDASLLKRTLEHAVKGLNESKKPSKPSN
The target of test [2] is T2, NDM-1 (Klebsiella pneumoniae, UniProt C7C422). The experiment in a line: Enzyme inhibition assay with nitrocefin as chromogenic substrate. It counts as biochemical. In short, it runs like this: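 Recombinant NDM-1 (6 nM) in 50 mM HEPES pH 7.2 with 1 μM ZnSO₄ and 0.01% Triton X-100 was preincubated with a range of test compound concentrations for 15–60 min at 25 °C. Nitrocefin (10 μM, ∼2 × K_M) was then added and A492 was read at once over 30 cycles. For time 0, enzyme was added last. IC50 came from initial velocities, in three independent replicates.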
T2 sequence (C7C422 29-270, looked up, species assumed): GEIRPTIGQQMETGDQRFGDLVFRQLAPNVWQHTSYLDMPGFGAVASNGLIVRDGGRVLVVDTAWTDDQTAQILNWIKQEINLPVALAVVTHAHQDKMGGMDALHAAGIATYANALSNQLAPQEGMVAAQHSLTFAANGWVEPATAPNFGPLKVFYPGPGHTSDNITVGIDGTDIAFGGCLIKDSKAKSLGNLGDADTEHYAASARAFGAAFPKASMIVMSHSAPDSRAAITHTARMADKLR

In a further test the test system is K. pneumoniae (IMP-28). The experiment in a line: Synergy assay: MIC of meropenem in combination with test compound. It counts as cell-based.
The next test has as its system IMP family. The conditions noted are these: cited from earlier work.
A further test concerns the target VIM-2 (Escherichia coli, UniProt Q5U7L7). The conditions noted are these: cited from earlier work.
For a further test, the system named is VIM-1. The conditions noted are these: cited from earlier work.
Test [3] deals with T1, IMP-1. The conditions noted are these: cited from earlier work.
Test [4] deals with T2, NDM-1. The note with it: read-out: IC50 NDM-1; cited from earlier work.
Setting [5] is: test compound 0 μg/mL (meropenem alone, baseline).
Setting [6] is: mean ± SD, nitrocefin substrate.

On to `O=C(Cc1ccccc1)N[C@@H]1C(=O)N2C(C(=O)O)=C(CS[C@@H](Cc3ccccc3)C(=O)O)CS[C@H]12` [Compound 10], for which, in the test with E. cloacae (IMP-1) (test compound 128 μg/mL), the “Fold reduction of MIC (meropenem)” value is on record as 4 (4) fold and the “meropenem MIC” value was 4 (4) μg/mL.

The pIC50 is −log10 of the IC50, conventionally taken in molar units. Regarding `O=C(O)CSCC1=C(C(=O)O)N2C(=O)[C@@H](NC(=O)Cc3ccccc3)[C@H]2SC1` [Compound 13], the “Fold reduction of MIC (meropenem)” value in the test with E. cloacae (IMP-1) (test compound 128 μg/mL) is 4 (4) fold; in the test on E. coli (VIM-2) (test compound 32 μg/mL), 2 (2) fold; in the test on E. coli (VIM-2) (test compound 64 μg/mL), 2 (2) fold. Also, the “meropenem MIC” value in the test on E. cloacae (IMP-1) (test compound 128 μg/mL) is 4 (4) μg/mL; in the test on E. coli (NDM-1) (setting [5]) it was 32 mg/L; in the test on E. coli (VIM-2) (test compound 32 μg/mL) it was 2 (2) μg/mL; in the test with E. coli (VIM-2) (test compound 64 μg/mL), 2 (2) μg/mL. On IMP-1 [1], this molecule showed a pIC50 of less than 4.00. Also, the “decrease of activity against IMP-1 relative to 8” value on IMP-1 [1] is “ca. 100 fold”. The “decrease of activity against IMP-28 relative to 8” value at IMP-28 is reported as “ca. 100 fold”.

As for `O=C(Cc1ccccc1)N[C@H](C(=O)O)[C@@H]1N=C(C(=O)O)C(CSC(C(=O)O)c2ccccc2)CS1` (stereo partly drawn) [Compound 8H], the “IC50 IMP-1” value against IMP-1 [1] (setting [6]) is recorded as “sub-micromolar”. Besides, the “IC50 IMP-28” value against IMP-28 (setting [6]) is “sub-micromolar”.

Consider `CC1=C(C(=O)O)N2C(=O)[C@@H](NC(=O)Cc3ccccc3)[C@H]2SC1` [Compound 15], for which the “meropenem MIC” value was 32 mg/L in the test on E. coli (NDM-1) (setting [5]), 2 (2) μg/mL in the test on E. coli (VIM-2) (test compound 32 μg/mL) and 2 (2) μg/mL in the test on E. coli (VIM-2) (test compound 64 μg/mL). In addition, the pIC50 against NDM-1 [2] and on IMP-1 [1] was less than 4.00 each time. The “decrease of activity against IMP-1 relative to 8” value at IMP-1 [1] is given as “ca. 100 fold”. The “Fold reduction of MIC (meropenem)” value in the test with E. coli (VIM-2) (test compound 32 μg/mL) and in the test with E. coli (VIM-2) (test compound 64 μg/mL) was 2 (2) fold in each case. On IMP-28, the “decrease of activity against IMP-28 relative to 8” value is reported as “ca. 100 fold”.

`O=C(O)c1cccc(C(=O)O)n1` [DPA, Dipicolinic acid, reference compound]: the “meropenem MIC” value with E. coli (NDM-1) (test compound 128 μg/mL) was not above 0.5 mg/L; in the test on K. pneumoniae (IMP-28) (test compound 64 μg/mL), not above 0.031 mg/L; in the test on K. pneumoniae (IMP-28) (test compound 128 μg/mL), not above 0.031 mg/L; with E. coli (VIM-2) (setting [5]), 4 µg/mL; in the test with E. coli (VIM-2) (test compound 32 μg/mL), not above 0.063 µg/mL; in the test with E. coli (VIM-2) (test compound 64 μg/mL), not above 0.063 µg/mL. In the test with E. coli (VIM-2) (test compound 128 μg/mL), the “meropenem MIC” value was not above 0.063 µg/mL.

With `O=C(Cc1ccccc1)N[C@@H]1C(=O)N2C(C(=O)O)=C(CSCc3ccccc3)CS[C@H]12` [Compound 11], the “meropenem MIC” value was 32 µg/mL in the test with E. cloacae (IMP-1) (setting [5]), 32 mg/L in the test on E. coli (NDM-1) (setting [5]), 2 (2) μg/mL in the test with E. coli (VIM-2) (test compound 32 μg/mL) and 2 (2) μg/mL in the test with E. coli (VIM-2) (test compound 64 μg/mL). Also, at NDM-1 [2], the pIC50 is less than 4.00. In addition, at IMP-1 [1], the “decrease of activity against IMP-1 relative to 8” value is “ca. 100 fold”. Further, the “Fold reduction of MIC (meropenem)” value in the test on E. coli (VIM-2) (test compound 32 μg/mL) and with E. coli (VIM-2) (test compound 64 μg/mL) was 2 (2) fold throughout. Further, on IMP-28, the “decrease of activity against IMP-28 relative to 8” value is given as “ca. 100 fold”.

For the molecule `O=C(Cc1ccccc1)N[C@@H]1C(=O)N2C(C(=O)O)=C(CSCC(=O)c3ccccc3)CS[C@H]12` [Compound 6], the “Fold reduction of MIC (meropenem)” value with E. cloacae (IMP-1) (test compound 128 μg/mL) is given as 4 (4) fold. Further, the “meropenem MIC” value is 4 (4) μg/mL with E. cloacae (IMP-1) (test compound 128 μg/mL) and 32 mg/L in the test on E. coli (NDM-1) (setting [5]).

As for `NCCN[C@H]1CC[C@H](CC(=O)N[C@H]2Cc3cccc(C(=O)O)c3OB2O)CC1` [taniborbactam], the “inhibition of the IMP family” value in the test with IMP family is reported as “weak inhibition”. The “IC50 VIM-2” value at VIM-2 was “sub-micromolar”.

Take `O=C(Cc1ccccc1)N[C@@H]1C(=O)N2C(C(=O)O)=C(CSCCc3ccccc3)CS[C@H]12` [Compound 12]: the “meropenem MIC” value with E. coli (NDM-1) (setting [5]) turned out to be 64 mg/L. Further, the pIC50 at NDM-1 [2] is less than 4.00.

For `O=C(Cc1ccccc1)N[C@@H]1C(=O)N2C(C(=O)O)=C(CSC(C(=O)O)c3ccccc3)CS[C@H]12` (stereo partly drawn) [Compound 8], the “Fold reduction of MIC (meropenem)” value in the test on K. pneumoniae (IMP-28) (test compound 32 μg/mL), in the test on K. pneumoniae (IMP-28) (test compound 64 μg/mL) and in the test on K. pneumoniae (IMP-28) (test compound 128 μg/mL) was not below 64 fold each time.

For `O=C(Cc1ccccc1)N[C@@H]1C(=O)N2C(C(=O)O)=C(CS[C@H](Cc3ccccc3)C(=O)O)CS[C@H]12` [Compound 9], the “Fold reduction of MIC (meropenem)” value in the test on K. pneumoniae (IMP-28) (test compound 32 μg/mL), in the test with K. pneumoniae (IMP-28) (test compound 64 μg/mL) and with K. pneumoniae (IMP-28) (test compound 128 μg/mL) was not below 64 fold throughout. For the same molecule, the “potency relative to diastereomer 10 against IMP-1” value at IMP-1 [1] (more potent than 10) is recorded as “ca. 10 fold”. On IMP-28 (more potent than 10), the “potency relative to diastereomer 10 against IMP-28” value was approximately 30 fold.

For `O=C(O)c1ncsc1NS(=O)(=O)c1cccnc1` [ANT431], the “inhibitory activity against VIM-1” value with VIM-1 is listed as “remain resistant”. In addition, at IMP-1 [3], the “inhibitory activity against IMP-1” value is recorded as “remain resistant”. For the same molecule, the pIC50 on NDM-1 [4] was 5.57.

Values taken from article PMC8273888 (Journal of Medicinal Chemistry, 2021).
